Source: ChEMBL document CHEMBL1777717, “Potent and selective oxindole-based vasopressin 1b receptor antagonists with improved pharmacokinetic properties” (Bioorg Med Chem Lett, 2011)

Assays:
Vasopressin V1b receptor = molecular target: T1, Vasopressin V1b receptor (Homo sapiens, UniProt P47901); assay: Displacement of [3H]AVP from human vasopressin V1b receptor expressed in CHO cells by scintillation counting; assay type: cell-based
T1 sequence (P47901 whole entry): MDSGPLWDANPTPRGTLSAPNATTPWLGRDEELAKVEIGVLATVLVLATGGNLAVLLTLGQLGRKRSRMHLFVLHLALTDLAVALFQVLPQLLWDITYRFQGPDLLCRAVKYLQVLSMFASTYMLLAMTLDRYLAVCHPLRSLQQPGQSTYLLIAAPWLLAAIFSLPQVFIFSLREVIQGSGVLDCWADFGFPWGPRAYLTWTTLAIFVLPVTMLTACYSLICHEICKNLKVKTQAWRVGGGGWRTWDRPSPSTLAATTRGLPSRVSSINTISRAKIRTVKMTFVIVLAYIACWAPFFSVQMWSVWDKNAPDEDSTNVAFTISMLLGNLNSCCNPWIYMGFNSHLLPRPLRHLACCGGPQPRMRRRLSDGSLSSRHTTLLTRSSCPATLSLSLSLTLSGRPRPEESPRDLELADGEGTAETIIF

Vasopressin V1a receptor = Vasopressin V1a receptor (Homo sapiens, UniProt P37288); assay: Displacement of [3H]AVP from human vasopressin V1a receptor expressed in CHO cells by scintillation counting; assay type: cell-based
Procedure, shortened: (§1)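 Ki from radioligand displacement at the human receptor, run per a previously published protocol; each value is the mean of at least two experiments.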

Vasopressin V2 receptor = Vasopressin V2 receptor (Homo sapiens, UniProt P30518); assay: Displacement of [3H]AVP from human vasopressin V2 receptor expressed in CHO cells by scintillation counting; assay type: cell-based; procedure, shortened: as §1
Oxytocin receptor = molecular target: T2, Oxytocin receptor (Homo sapiens, UniProt P30559); assay: Displacement of radiolabeled oxytocin from human oxytocin receptor expressed in CHO cells by scintillation counting; assay type: cell-based; procedure, shortened: as §1
T2 sequence (P30559 whole entry): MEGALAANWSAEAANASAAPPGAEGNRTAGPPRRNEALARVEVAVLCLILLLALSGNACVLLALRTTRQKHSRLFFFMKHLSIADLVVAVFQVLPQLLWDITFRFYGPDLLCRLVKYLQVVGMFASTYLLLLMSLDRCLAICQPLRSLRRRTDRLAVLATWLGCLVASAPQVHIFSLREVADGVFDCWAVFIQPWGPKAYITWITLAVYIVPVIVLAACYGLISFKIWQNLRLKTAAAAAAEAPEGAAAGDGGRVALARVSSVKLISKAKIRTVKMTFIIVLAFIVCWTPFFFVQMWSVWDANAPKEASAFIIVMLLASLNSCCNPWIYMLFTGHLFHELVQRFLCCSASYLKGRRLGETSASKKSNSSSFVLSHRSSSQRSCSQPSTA

[1] = Intrinsic clearance in human liver microsomes measured up to 40 mins by HPLC-MS method; assay type: ADME, Microsome
Procedure, shortened: (§2)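 Intrinsic clearance determined by liver microsome incubation using a previously published procedure, reported in µL/min/mg; each value is the mean of at least two experiments.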

[2] = Intrinsic clearance in rat liver microsomes measured up to 40 mins by HPLC-MS method; assay type: ADME, Microsome; procedure, shortened: as §2
Homo sapiens [3] = species: Homo sapiens; assay: Selectivity ratio of Ki for human vasopressin V1b receptor over Ki for human vasopressin V1a receptor
Homo sapiens [4] = species: Homo sapiens; assay: Selectivity ratio of Ki for human vasopressin V1b receptor over Ki for human vasopressin V2 receptor
Homo sapiens [5] = species: Homo sapiens; assay: Selectivity ratio of Ki for human vasopressin V1b receptor over Ki for human oxytocin receptor
[6] = Terminal half life in rat at 2 mg/kg, iv; assay type: ADME, organism-based; parameters: dose 2 mg/kg, route intravenous; details: in vivo, read-out: beta t1/2 (converted)
[7] = Volume of distribution at steady state in rat at 2 mg/kg, iv; assay type: ADME, organism-based; parameters: dose 2 mg/kg, route intravenous; details: in vivo, read-out: Vdss
[8] = Clearance in rat plasma at 2 mg/kg, iv; assay type: ADME, organism-based; parameters: dose 2 mg/kg, route intravenous
[9] = Oral bioavailability in rat plasma at 10 mg/kg; assay type: ADME, organism-based
[10] = Ratio of AUC in brain to plasma in rat at 10 mg/kg, ip; assay type: ADME, organism-based; parameters: dose 10 mg/kg, route intraperitoneal; details: brain and plasma, read-out: Ratio AUC

Sequence of Vasopressin V2 receptor (P30518 whole entry): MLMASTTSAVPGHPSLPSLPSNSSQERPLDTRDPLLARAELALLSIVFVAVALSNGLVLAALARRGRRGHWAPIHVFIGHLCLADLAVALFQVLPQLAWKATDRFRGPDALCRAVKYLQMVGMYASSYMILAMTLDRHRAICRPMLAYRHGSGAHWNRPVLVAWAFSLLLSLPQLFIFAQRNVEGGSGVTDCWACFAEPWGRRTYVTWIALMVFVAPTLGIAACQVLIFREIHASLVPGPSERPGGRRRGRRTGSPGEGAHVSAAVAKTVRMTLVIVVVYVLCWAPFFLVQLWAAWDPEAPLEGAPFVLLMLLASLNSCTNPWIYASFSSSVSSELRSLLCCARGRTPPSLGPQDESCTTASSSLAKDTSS
Sequence of Vasopressin V1a receptor (P37288 whole entry): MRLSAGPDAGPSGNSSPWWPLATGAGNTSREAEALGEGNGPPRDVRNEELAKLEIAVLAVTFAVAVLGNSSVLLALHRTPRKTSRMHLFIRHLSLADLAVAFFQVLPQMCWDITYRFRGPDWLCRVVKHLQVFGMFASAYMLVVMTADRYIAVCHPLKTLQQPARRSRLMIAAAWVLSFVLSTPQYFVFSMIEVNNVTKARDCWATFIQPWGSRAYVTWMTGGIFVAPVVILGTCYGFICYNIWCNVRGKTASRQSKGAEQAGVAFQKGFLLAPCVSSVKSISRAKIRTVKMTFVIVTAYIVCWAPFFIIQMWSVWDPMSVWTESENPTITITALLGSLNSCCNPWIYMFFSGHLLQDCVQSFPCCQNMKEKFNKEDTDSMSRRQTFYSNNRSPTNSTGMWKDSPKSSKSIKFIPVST

Row | SMILES | Ki (Vasopressin V1b receptor) | Ki (Vasopressin V1a receptor) | Ki (Vasopressin V2 receptor) | Ki (Oxytocin receptor) | microsomal CLint [1] | microsomal CLint [2] | Ratio Ki (Homo sapiens [3]) | Ratio Ki (Homo sapiens [4]) | Ratio Ki (Homo sapiens [5]) | half-life [6] | Vd [7] | clearance [8] | bioavailability [9] | Kp [10]
1 | COc1ccc(S(=O)(=O)N2C(=O)[C@@](c3cccnc3OC)(N3CCC[C@H]3C(=O)N(C)C)c3cc(Cl)ccc32)c(OC)c1 | 3.8 nM | 219 nM | > 1000 nM | 62 nM | 359 µL/min/mg | 446 µL/min/mg | – | – | – | – | – | – | – | –
2 | COc1ccc(S(=O)(=O)N2C(=O)[C@@](c3cccnc3OC)(N3CCCC3c3ncco3)c3cc(Cl)ccc32)c(OC)c1 (mixture of isomers) | 101 nM | – | – | – | – | – | – | – | – | – | – | – | – | –
3 | COc1ccc(S(=O)(=O)N2C(=O)[C@@](c3cccnc3OC)(N3CCC[C@H]3c3ncco3)c3cc(Cl)ccc32)cc1 | 20 nM | – | – | – | 75 µL/min/mg | 356 µL/min/mg | – | – | – | – | – | – | – | –
4 | COc1ccc(S(=O)(=O)N2C(=O)[C@@](c3ccc(CN4CCCC4)cc3OC)(N3CCC[C@H]3C(=O)N(C)C)c3cc(Cl)ccc32)c(OC)c1 | 0.81 nM | > 1000 nM | > 1000 nM | 45 nM | 155 µL/min/mg | 117 µL/min/mg | – | – | – | – | – | – | – | –
5 | COc1ccc(S(=O)(=O)N2C(=O)[C@@](c3cccnc3OC)(N3CCCC3c3nccs3)c3cc(Cl)ccc32)c(OC)c1 (mixture of isomers) | 276 nM | – | – | – | 373 µL/min/mg | 476 µL/min/mg | – | – | – | – | – | – | – | –
6 | COc1ccc(S(=O)(=O)N2C(=O)[C@@](c3cc(CN(C)C)ccc3OC)(N3CCC[C@H]3c3ncco3)c3cc(Cl)ccc32)cc1 | 2 nM | 289 nM | > 1000 nM | 115 nM | 204 µL/min/mg | 217 µL/min/mg | – | – | – | – | – | – | – | –
7 | COc1ccc(S(=O)(=O)N2C(=O)[C@@](c3cccnc3OC)(N3CCCC3c3ccccc3)c3cc(Cl)ccc32)c(OC)c1 (mixture of isomers) | > 10000 nM | – | – | – | – | – | – | – | – | – | – | – | – | –
8 | COc1ccc(S(=O)(=O)N2C(=O)[C@@](c3cc(CN4CCCC4)ccc3OC)(N3CCC[C@H]3c3ncco3)c3cc(Cl)ccc32)cc1 | 1.2 nM | 193 nM | > 1000 nM | 170 nM | 80 µL/min/mg | 164 µL/min/mg | – | – | – | – | – | – | – | –
9 | COc1ccc(S(=O)(=O)N2C(=O)[C@@](c3cnc(OC)nc3OC)(N3C[C@H](O)C[C@H]3C(=O)N(C)C)c3cc(Cl)ccc32)c(OC)c1 | 5.6 nM | 173 nM | 636 nM | 45 nM | 203 µL/min/mg | 366 µL/min/mg | – | – | – | – | – | – | – | –
10 | COc1ccc(S(=O)(=O)N2C(=O)[C@@](c3ccc(CN4CCCC4)cc3OC)(N3CCC[C@H]3C(=O)N(C)C)c3cc(Cl)ccc32)cc1 | 0.08 nM | 101 nM | > 1000 nM | 28 nM | 127 µL/min/mg | 106 µL/min/mg | > 100 | > 100 | > 100 | – | – | – | – | –
11 | COc1ccc(S(=O)(=O)N2C(=O)[C@@](c3cccnc3OC)(N3CCCC3c3cccs3)c3cc(Cl)ccc32)c(OC)c1 (mixture of isomers) | > 10000 nM | – | – | – | – | – | – | – | – | – | – | – | – | –
12 | COc1ccc(S(=O)(=O)N2C(=O)[C@@](c3cccnc3OC)(N3CCCC3c3ccccn3)c3cc(Cl)ccc32)c(OC)c1 (mixture of isomers) | 786 nM | – | – | – | 183 µL/min/mg | 702 µL/min/mg | – | – | – | – | – | – | – | –
13 | COc1ccc(S(=O)(=O)N2C(=O)[C@@](c3cc(CN4CCCC4)ccc3OC)(N3CCC[C@H]3C(=O)N(C)C)c3cc(Cl)ccc32)c(OC)c1 | 0.26 nM | 74 nM | > 1000 nM | 29 nM | 394 µL/min/mg | 148 µL/min/mg | – | – | – | – | – | – | – | –
14 | COc1ccc(S(=O)(=O)N2C(=O)[C@@](c3cc(CN4CCCC4)ccc3OC)(N3CCC[C@H]3C(=O)N(C)C)c3cc(Cl)ccc32)cc1 | 0.03 nM | 10 nM | > 1000 nM | 17 nM | 506 µL/min/mg | 101 µL/min/mg | > 100 | > 100 | > 100 | – | – | – | – | –
15 | COc1ccc(S(=O)(=O)N2C(=O)[C@@](c3cccnc3OC)(N3C[C@H](O)C[C@H]3C(=O)N(C)C)c3cc(Cl)ccc32)c(OC)c1 | 1.3 nM | 55 nM | 618 nM | 42 nM | 323 µL/min/mg | 446 µL/min/mg | – | – | – | – | – | – | – | –
16 | COc1ccc(S(=O)(=O)N2C(=O)[C@@](c3cc(CN4CCN(C)CC4)ccc3OC)(N3CCC[C@H]3C(=O)N(C)C)c3cc(Cl)ccc32)cc1 | 0.03 nM | 13 nM | > 1000 nM | 20 nM | 414 µL/min/mg | 78 µL/min/mg | > 100 | > 100 | > 100 | – | – | – | – | –
17 | COc1ccc(S(=O)(=O)N2C(=O)[C@@](c3nccnc3OC)(N3C[C@H](O)C[C@H]3C(=O)N(C)C)c3cc(Cl)ccc32)c(OC)c1 | 26 nM | 500 nM | > 1000 nM | 271 nM | 302 µL/min/mg | 1030 µL/min/mg | – | – | – | – | – | – | – | –
18 | COc1ccc(S(=O)(=O)N2C(=O)[C@@](c3ccccc3OC)(N3C[C@H](O)C[C@H]3C(=O)N(C)C)c3cc(Cl)ccc32)c(OC)c1 | – | – | – | – | 343 µL/min/mg | 432 µL/min/mg | – | – | – | 30 min | 2.8 L/kg | 5.2 L/h/kg | 12% | 0.03
19 | COc1ccc(S(=O)(=O)N2C(=O)[C@@](c3cc(CN4CCN(C)CC4)ccc3OC)(N3CCC[C@H]3c3ncco3)c3cc(Cl)ccc32)cc1 | 1.3 nM | 231 nM | > 1000 nM | 89 nM | 76 µL/min/mg | 56 µL/min/mg | – | – | – | – | – | – | – | –
20 | COc1ccc(S(=O)(=O)N2C(=O)[C@@](c3cnccc3OC)(N3C[C@H](O)C[C@H]3C(=O)N(C)C)c3cc(Cl)ccc32)c(OC)c1 | 2.1 nM | 49 nM | > 1000 nM | – | 158 µL/min/mg | 413 µL/min/mg | – | – | – | – | – | – | – | –
21 | COc1ccc(S(=O)(=O)N2C(=O)[C@@](c3ccc(CN4CCN(C)CC4)cc3OC)(N3CCC[C@H]3C(=O)N(C)C)c3cc(Cl)ccc32)cc1 | 0.04 nM | 15 nM | > 1000 nM | 7 nM | 378 µL/min/mg | 56 µL/min/mg | > 100 | > 100 | > 100 | – | – | – | – | –
